Data on 16 compounds can be found in ChEMBL document CHEMBL1157857, “Synthesis and antimicrobial of new anthraquinone derivatives incorporating pyrazole moiety” (2010).

Holding throughout (format): functional
One experiment deals with Fusarium solani. Put plainly: Antifungal activity against Fusarium solani at 2 mg/ml after 7 days by agar diffusion method. The note with it: 168 h, read-out: DIZ. In outline:
(§1)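 Fungi tested on potato dextrose agar, incubated seven days; diameter of inhibition zone recorded as activity measure. Three plates per compound as replicates. DMSO without test compound served as control for each organism. Reference drugs (ampicillin, chloramphenicol, cloxacillin) used at 2 mg/mL.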

The next experiment has as its system Pseudomonas aeruginosa. Put plainly: Antibacterial activity against Pseudomonas aeruginosa at 2 mg/ml after 24 hrs by agar diffusion method. The note with it: read-out: DIZ. In outline: (§2)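 Bacteria grown on nutrient agar, incubated 24 h; inhibition zone diameter measured as activity read-out. Three replicate plates per compound. DMSO-only control included for each organism. Ampicillin, chloramphenicol and cloxacillin used at 2 mg/mL as reference drugs.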

Experiment [1] relates to Staphylococcus epidermidis. Put plainly: Antibacterial activity against Staphylococcus epidermidis at 2 mg/ml after 24 hrs by agar diffusion method. The note with it: read-out: DIZ. In outline:
as §2
In general terms: Agar diffusion results depend on both activity and mobility in agar.

The next experiment deals with Alternaria solani. Put plainly: Antifungal activity against Alternaria solani at 2 mg/ml after 7 days by agar diffusion method. The note with it: 168 h, read-out: DIZ. In outline:
as §1

Turning to `Cc1nn(-c2ccccc2)c2c1cnc1c(C(=O)Nc3ccc4c(c3)C(=O)c3ccccc3C4=O)c(Nc3ccccc3)nn12`, the zone of inhibition at 2000 µg/mL with Fusarium solani came out at 14 mm; with Pseudomonas aeruginosa it was 19 mm; in experiment [1] it was 17 mm.

Consider `O=C1c2ccccc2C(=O)c2cc(-n3cnc4n[nH]c(Nc5ccccc5)c4c3=O)ccc21`, for which the zone of inhibition at 2000 µg/mL with Pseudomonas aeruginosa was 20 mm; with Alternaria solani it was 11 mm; in experiment [1] it was 15 mm.

As for `O=C(N[C@H](CO)[C@H](O)c1ccc([N+](=O)[O-])cc1)C(Cl)Cl` [CHLORAMPHENICOL], the zone of inhibition at 2000 µg/mL in the experiment on Fusarium solani stood at 17 mm; in the experiment with Pseudomonas aeruginosa it was 24 mm; in the experiment on Alternaria solani, 18 mm; in experiment [1], 27 mm.

Take `O=C1c2ccccc2C(=O)c2cc(NC(=O)c3c(Nc4ccccc4)nn4c5c(cnc34)CCc3ccccc3-5)ccc21`: the zone of inhibition at 2000 µg/mL in the experiment with Fusarium solani turned out to be 14 mm; in the experiment on Pseudomonas aeruginosa, 20 mm; in the experiment with Alternaria solani it was 22 mm; in experiment [1] it was 25 mm.

As for `Cc1c(N/C(Nc2ccccc2)=C(\C#N)C(=O)Nc2ccc3c(c2)C(=O)c2ccccc2C3=O)c(=O)n(-c2ccccc2)n1C`, the zone of inhibition at 2000 µg/mL worked out at 16 mm in the experiment with Fusarium solani, 22 mm in the experiment with Pseudomonas aeruginosa, 21 mm in the experiment with Alternaria solani and 24 mm in experiment [1].

On to `CS/C(Nc1ccccc1)=C(\C#N)C(=O)Nc1ccc2c(c1)C(=O)c1ccccc1C2=O`, for which the zone of inhibition at 2000 µg/mL in the experiment with Pseudomonas aeruginosa was 13 mm; in the experiment with Alternaria solani, 12 mm; in experiment [1] it was 12 mm.

For `COc1ccc(-c2ccnc3c(C(=O)Nc4ccc5c(c4)C(=O)c4ccccc4C5=O)c(Nc4ccccc4)nn23)cc1`, the zone of inhibition at 2000 µg/mL in the experiment on Fusarium solani was 15 mm; in the experiment on Pseudomonas aeruginosa, 20 mm; with Alternaria solani it was 17 mm; in experiment [1], 21 mm.

Consider `Cc1cc(C)c2c(N/N=C(/C#N)C(=O)Nc3ccc4c(c3)C(=O)c3ccccc3C4=O)n[nH]c2n1`, for which the zone of inhibition at 2000 µg/mL with Fusarium solani came out at 13 mm; in the experiment with Pseudomonas aeruginosa, 27 mm; in the experiment with Alternaria solani it was 18 mm; in experiment [1], 19 mm.

Consider `Nc1n[nH]cc1C(=O)Nc1ccc2c(c1)C(=O)c1ccccc1C2=O`, for which the zone of inhibition at 2000 µg/mL with Fusarium solani amounted to 16 mm; with Pseudomonas aeruginosa, 16 mm; with Alternaria solani, 17 mm; in experiment [1], 22 mm.

Take `Nc1n[nH]c(Nc2ccccc2)c1C(=O)Nc1ccc2c(c1)C(=O)c1ccccc1C2=O`: the zone of inhibition at 2000 µg/mL is 16 mm in the experiment with Fusarium solani, 14 mm in the experiment with Pseudomonas aeruginosa, 14 mm in the experiment with Alternaria solani and 11 mm in experiment [1].

For `Cc1cc(C)c2c(n1)nn1c(N)c(C(=O)Nc3ccc4c(c3)C(=O)c3ccccc3C4=O)nnc21`, the zone of inhibition at 2000 µg/mL with Fusarium solani amounted to 17 mm; in the experiment on Pseudomonas aeruginosa, 21 mm; with Alternaria solani, 19 mm; in experiment [1], 14 mm.

Take `CC1(C)S[C@@H]2[C@H](NC(=O)[C@H](N)c3ccccc3)C(=O)N2[C@H]1C(=O)O` [AMPICILLIN]: the zone of inhibition at 2000 µg/mL with Fusarium solani turned out to be 17 mm; in the experiment on Pseudomonas aeruginosa, 21 mm; in the experiment on Alternaria solani, 19 mm; in experiment [1], 19 mm.

As to `CN(C)/C=C(\C#N)C(=O)Nc1ccc2c(c1)C(=O)c1ccccc1C2=O`, the zone of inhibition at 2000 µg/mL in the experiment on Fusarium solani came to 12 mm; with Pseudomonas aeruginosa, 14 mm.

For `Cc1onc(-c2ccccc2Cl)c1C(=O)N[C@@H]1C(=O)N2[C@@H]1SC(C)(C)[C@@H]2C(=O)O` [CLOXACILLIN], the zone of inhibition at 2000 µg/mL in the experiment on Fusarium solani was 22 mm; in the experiment with Pseudomonas aeruginosa, 30 mm; with Alternaria solani it was 20 mm; in experiment [1], 22 mm.

Consider `Cc1ccc(C)n1-c1n[nH]c(Nc2ccccc2)c1C(=O)Nc1ccc2c(c1)C(=O)c1ccccc1C2=O`, for which the figures for the zone of inhibition at 2000 µg/mL (with Pseudomonas aeruginosa; in experiment [1]) were 16 mm and 19 mm, respectively.

For the compound `Cc1cc(C)n2nc(Nc3ccccc3)c(C(=O)Nc3ccc4c(c3)C(=O)c3ccccc3C4=O)c2n1`, the zone of inhibition at 2000 µg/mL in the experiment on Fusarium solani worked out at 13 mm; in the experiment with Pseudomonas aeruginosa, 17 mm; in the experiment on Alternaria solani, 14 mm; in experiment [1] it was 20 mm.
